Assay results taken from ChEMBL document CHEMBL1157490, “Imidazopyridines as VLA-4 integrin antagonists” (Bioorg Med Chem Lett, 2008).

Key:
Integrin alpha-4/beta-1 = Integrin alpha-4/beta-1 (Homo sapiens, UniProt P05556+P13612); test: Inhibition of integrin alpha4beta1 receptor in human whole blood by flow cytometry
How it was run: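 Human whole blood incubated with 3 mM MnCl2 and streptavidin-FITC, with or without 10 μg/mL biotinylated dimeric hVCAM-mFc. Compound added from tripling dilutions in TBS, 30 min at room temperature with shaking. Red cells lysed, leukocytes pelleted, washed twice in TBS and analysed by flow cytometry for bound VCAM; IC50 derived.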

Cytochrome P450 1A2 = target: T1, Cytochrome P450 1A2 (Homo sapiens, UniProt P05177); test: Inhibition of CYP1A2; assay type: ADME
T1 sequence (P05177 whole entry): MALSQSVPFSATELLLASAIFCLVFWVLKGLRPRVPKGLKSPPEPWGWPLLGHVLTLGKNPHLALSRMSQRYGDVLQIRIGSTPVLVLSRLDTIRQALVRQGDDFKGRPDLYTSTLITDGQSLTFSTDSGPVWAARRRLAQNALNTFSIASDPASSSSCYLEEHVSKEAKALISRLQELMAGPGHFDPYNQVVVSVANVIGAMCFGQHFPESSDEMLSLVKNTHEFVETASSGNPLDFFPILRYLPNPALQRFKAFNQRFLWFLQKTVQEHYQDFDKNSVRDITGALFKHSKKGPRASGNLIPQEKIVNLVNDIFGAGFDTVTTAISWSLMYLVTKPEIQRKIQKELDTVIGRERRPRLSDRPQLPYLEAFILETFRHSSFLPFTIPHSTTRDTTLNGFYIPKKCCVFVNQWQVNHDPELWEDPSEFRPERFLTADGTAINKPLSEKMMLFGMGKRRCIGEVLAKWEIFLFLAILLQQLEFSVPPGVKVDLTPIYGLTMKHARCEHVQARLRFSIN

Cytochrome P450 2C9 = Cytochrome P450 2C9 (Homo sapiens, UniProt P11712); test: Inhibition of CYP2C9; assay type: ADME
[1] = Metabolic stability in mouse microsomes assessed as intrinsic clearance at 0.5 uM; assay type: ADME, Microsome
Cytochrome P450 3A4 = Cytochrome P450 3A4 (Homo sapiens, UniProt P08684); test: Inhibition of CYP3A4; assay type: ADME
[2] = Metabolic stability in rat microsomes assessed as intrinsic clearance at 0.5 uM; assay type: ADME, Microsome
Cytochrome P450 2D6 = Cytochrome P450 2D6 (Homo sapiens, UniProt P10635); test: Inhibition of CYP2D6; assay type: ADME
[3] = Metabolic stability in human microsomes assessed as intrinsic clearance at 0.5 uM; assay type: ADME, Microsome

Chain of Cytochrome P450 2C9 (P11712 whole entry): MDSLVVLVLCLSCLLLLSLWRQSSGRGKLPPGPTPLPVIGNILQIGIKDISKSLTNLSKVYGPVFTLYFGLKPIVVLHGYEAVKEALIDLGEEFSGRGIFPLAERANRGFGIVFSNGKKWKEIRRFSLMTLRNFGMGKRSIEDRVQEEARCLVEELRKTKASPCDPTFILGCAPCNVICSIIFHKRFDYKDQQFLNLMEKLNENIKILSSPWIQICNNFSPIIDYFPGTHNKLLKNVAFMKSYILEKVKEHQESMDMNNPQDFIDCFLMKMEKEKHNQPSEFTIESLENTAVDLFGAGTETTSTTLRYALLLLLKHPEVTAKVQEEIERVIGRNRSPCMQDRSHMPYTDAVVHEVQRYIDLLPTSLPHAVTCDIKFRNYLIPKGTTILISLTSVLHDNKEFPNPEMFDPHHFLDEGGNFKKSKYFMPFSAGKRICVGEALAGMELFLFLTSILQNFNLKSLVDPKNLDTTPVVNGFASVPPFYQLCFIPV
Chain of Cytochrome P450 3A4 (P08684 whole entry): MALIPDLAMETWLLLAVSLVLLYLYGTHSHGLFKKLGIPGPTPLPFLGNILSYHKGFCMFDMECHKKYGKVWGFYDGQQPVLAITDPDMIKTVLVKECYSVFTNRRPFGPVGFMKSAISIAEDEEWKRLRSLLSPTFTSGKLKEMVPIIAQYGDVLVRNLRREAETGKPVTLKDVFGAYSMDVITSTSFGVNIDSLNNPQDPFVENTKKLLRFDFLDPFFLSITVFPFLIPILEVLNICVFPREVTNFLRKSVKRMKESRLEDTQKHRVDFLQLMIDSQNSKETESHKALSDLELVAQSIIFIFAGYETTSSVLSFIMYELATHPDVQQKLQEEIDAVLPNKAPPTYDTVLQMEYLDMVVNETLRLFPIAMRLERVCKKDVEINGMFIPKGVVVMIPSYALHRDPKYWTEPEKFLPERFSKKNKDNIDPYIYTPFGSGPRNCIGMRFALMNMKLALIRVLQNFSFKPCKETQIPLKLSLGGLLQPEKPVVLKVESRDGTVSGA
Chain of Cytochrome P450 2D6 (P10635 whole entry): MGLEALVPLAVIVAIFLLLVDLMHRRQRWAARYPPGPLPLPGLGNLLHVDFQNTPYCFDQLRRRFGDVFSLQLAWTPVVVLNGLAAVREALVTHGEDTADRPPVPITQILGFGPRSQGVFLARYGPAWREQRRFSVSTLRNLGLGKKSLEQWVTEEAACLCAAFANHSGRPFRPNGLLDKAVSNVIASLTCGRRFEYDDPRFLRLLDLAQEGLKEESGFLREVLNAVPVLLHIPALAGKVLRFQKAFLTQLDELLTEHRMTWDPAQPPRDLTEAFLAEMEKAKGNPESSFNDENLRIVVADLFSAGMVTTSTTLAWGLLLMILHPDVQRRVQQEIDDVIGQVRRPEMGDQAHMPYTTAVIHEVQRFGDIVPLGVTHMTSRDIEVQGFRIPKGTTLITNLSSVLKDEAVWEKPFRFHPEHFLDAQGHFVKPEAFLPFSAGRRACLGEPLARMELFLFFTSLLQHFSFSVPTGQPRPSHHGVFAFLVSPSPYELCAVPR
Chain of Integrin alpha-4/beta-1 (P05556 whole entry): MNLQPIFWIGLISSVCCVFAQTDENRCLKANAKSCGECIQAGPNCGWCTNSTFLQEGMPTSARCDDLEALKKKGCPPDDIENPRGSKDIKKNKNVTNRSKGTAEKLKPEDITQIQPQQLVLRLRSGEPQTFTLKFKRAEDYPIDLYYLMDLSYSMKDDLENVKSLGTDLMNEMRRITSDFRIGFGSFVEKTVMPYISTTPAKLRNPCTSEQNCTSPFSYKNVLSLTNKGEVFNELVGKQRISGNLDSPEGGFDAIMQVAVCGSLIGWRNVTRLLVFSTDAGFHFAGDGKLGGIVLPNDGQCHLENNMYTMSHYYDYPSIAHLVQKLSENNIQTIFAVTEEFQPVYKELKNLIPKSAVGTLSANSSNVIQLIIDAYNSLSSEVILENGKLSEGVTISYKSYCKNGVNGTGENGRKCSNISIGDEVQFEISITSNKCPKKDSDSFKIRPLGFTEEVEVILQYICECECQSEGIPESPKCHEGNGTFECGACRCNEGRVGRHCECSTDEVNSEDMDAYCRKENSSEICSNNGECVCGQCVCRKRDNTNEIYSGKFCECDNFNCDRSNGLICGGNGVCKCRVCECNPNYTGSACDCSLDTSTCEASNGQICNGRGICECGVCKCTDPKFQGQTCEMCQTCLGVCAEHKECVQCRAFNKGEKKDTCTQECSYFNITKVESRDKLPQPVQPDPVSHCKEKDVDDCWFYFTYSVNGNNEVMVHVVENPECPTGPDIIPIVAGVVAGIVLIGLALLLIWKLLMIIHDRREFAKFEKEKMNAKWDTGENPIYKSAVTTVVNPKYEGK
Chain of Integrin alpha-4/beta-1 (P13612 whole entry): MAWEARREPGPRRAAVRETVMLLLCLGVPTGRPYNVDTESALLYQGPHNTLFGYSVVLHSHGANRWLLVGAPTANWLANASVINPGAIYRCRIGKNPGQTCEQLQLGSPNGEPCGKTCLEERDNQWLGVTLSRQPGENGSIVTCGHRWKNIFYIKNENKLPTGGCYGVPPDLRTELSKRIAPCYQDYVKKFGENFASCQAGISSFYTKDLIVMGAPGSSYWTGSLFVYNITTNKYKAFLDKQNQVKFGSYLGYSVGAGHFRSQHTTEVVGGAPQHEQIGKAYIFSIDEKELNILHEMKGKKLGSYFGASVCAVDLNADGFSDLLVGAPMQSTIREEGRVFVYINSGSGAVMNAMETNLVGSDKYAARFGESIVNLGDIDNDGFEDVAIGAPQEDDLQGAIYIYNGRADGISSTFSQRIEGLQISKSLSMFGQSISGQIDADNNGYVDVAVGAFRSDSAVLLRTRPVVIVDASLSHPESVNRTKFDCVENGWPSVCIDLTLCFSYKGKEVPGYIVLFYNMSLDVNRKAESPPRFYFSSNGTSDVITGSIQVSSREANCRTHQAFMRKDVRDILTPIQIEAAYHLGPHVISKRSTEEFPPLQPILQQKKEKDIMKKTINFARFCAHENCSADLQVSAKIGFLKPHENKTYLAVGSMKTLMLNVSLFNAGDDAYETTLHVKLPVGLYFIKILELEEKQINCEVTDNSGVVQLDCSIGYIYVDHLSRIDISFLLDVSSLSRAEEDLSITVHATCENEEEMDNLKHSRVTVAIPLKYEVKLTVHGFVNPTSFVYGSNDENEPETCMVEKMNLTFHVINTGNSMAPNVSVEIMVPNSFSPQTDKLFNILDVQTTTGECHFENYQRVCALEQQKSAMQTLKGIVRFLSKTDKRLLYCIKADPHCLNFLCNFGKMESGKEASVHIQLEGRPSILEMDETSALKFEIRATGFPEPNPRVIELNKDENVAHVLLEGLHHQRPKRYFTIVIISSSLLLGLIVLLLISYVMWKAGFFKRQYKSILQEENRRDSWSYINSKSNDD

IC50 (Integrin alpha-4/beta-1) [nM]	Structure (SMILES)	other results
71	O=C(O)[C@H](Cc1ccc(-n2c(-c3ccccc3)nc3cccnc32)cc1)NC1=C(Br)C(=O)C12CCCCC2	–
9	CNc1ccc(-c2nc3cccnc3n2-c2ccc(C[C@H](NC3=C(Br)C(=O)C34CCCCC4)C(=O)O)cc2)cn1	–
2	CC(C)SC1=C(N[C@@H](Cc2ccc(-n3c(-c4cccnc4)nc4cccnc43)cc2)C(=O)O)C2(CCCCC2)C1=O	–
19	CC1(C)C(=O)C(Cl)=C1N[C@@H](Cc1ccc(-n2c(-c3cccnc3)nc3cccnc32)cc1)C(=O)O	–
8	O=C(O)[C@H](Cc1ccc(-n2c(-c3ccc(C(F)(F)F)nc3)nc3cccnc32)cc1)NC1=C(Br)C(=O)C12CCCCC2	–
2680	O=C(O)[C@H](Cc1ccc(-n2c(-c3cccnc3)nc3cc(F)ccc32)cc1)NC1=C(Br)C(=O)C12CCCCC2	–
10	CC1(C)C(=O)C(Br)=C1N[C@@H](Cc1ccc(-n2c(-c3cccnc3)nc3cccnc32)cc1)C(=O)O	–
7	O=C(O)[C@H](Cc1ccc(-n2c(-c3cccnc3)nc3cccnc32)cc1)NC1=C(Cl)C(=O)C12CCCCC2	–
22	CN(C)c1ccc(-c2nc3cccnc3n2-c2ccc(C[C@H](NC3=C(Br)C(=O)C34CCCCC4)C(=O)O)cc2)cn1	–
3	O=C(O)[C@H](Cc1ccc(-n2c(-c3cccnc3)nc3cccnc32)cc1)NC1=C(Br)C(=O)C12CCCCC2	IC50 (Cytochrome P450 1A2): > 100000 nM; IC50 (Cytochrome P450 2C9): 10000 nM; microsomal CLint at 0.5 µM [1]: 11 µL/min/mg; IC50 (Cytochrome P450 3A4): 62000 nM; microsomal CLint at 0.5 µM [2]: 48 µL/min/mg; IC50 (Cytochrome P450 2D6): > 100000 nM; microsomal CLint at 0.5 µM [3]: < 1 µL/min/mg
236	O=C(O)[C@H](Cc1ccc(-n2c(-c3cccnc3)nc3cnccc32)cc1)NC1=C(Br)C(=O)C12CCCCC2	–
46	CN(C)c1ccnc(-c2nc3cccnc3n2-c2ccc(C[C@H](NC3=C(Br)C(=O)C34CCCCC4)C(=O)O)cc2)c1	–
3	O=C(O)[C@H](Cc1ccc(-n2c(-c3ccc(Cl)nc3)nc3cccnc32)cc1)NC1=C(Br)C(=O)C12CCCCC2	–
24	O=C(O)[C@H](Cc1ccc(-n2c(-c3cccnc3)nc3cccnc32)cc1)NC1=CC(=O)C12CCCCC2	–
2	CSC1=C(N[C@@H](Cc2ccc(-n3c(-c4cccnc4)nc4cccnc43)cc2)C(=O)O)C2(CCCCC2)C1=O	–
126	CC1(C)C(=O)C=C1N[C@@H](Cc1ccc(-n2c(-c3cccnc3)nc3cccnc32)cc1)C(=O)O	–

Further lines, the compound ahead of its results:

Structure (SMILES)	IC50 (Integrin alpha-4/beta-1) [nM]	other results
O=C(O)[C@H](Cc1ccc(-n2c(CC3CC3)nc3cccnc32)cc1)NC1=C(Br)C(=O)C12CCCCC2	8	–
N#CCc1nc2cccnc2n1-c1ccc(C[C@H](NC2=C(Br)C(=O)C23CCCCC3)C(=O)O)cc1	10	–
O=C(O)[C@H](Cc1ccc(-n2c(C3COCCN3)nc3cccnc32)cc1)NC1=C(Br)C(=O)C12CCCCC2 (stereo partly specified)	10	–
CC(C)(C)c1nc2cccnc2n1-c1ccc(C[C@H](NC2=C(Br)C(=O)C23CCCCC3)C(=O)O)cc1	3	–
O=C(O)[C@H](Cc1ccc(-n2c(-c3cccnc3)nc3cnccc32)cc1)NC1=CC(=O)C12CCCCC2	1620	–
O=C(O)[C@H](Cc1ccc(-n2c(-c3ccc(N4CCCCC4)nc3)nc3cccnc32)cc1)NC1=C(Br)C(=O)C12CCCCC2	83	–
Cc1nc2cccnc2n1-c1ccc(C[C@H](NC2=C(Br)C(=O)C23CCCCC3)C(=O)O)cc1	570	–
CSCCc1nc2cccnc2n1-c1ccc(C[C@H](NC2=C(Br)C(=O)C23CCCCC3)C(=O)O)cc1	11	–
O=C(O)[C@H](Cc1ccc(-n2c(C(F)(F)F)nc3cccnc32)cc1)NC1=C(Br)C(=O)C12CCCCC2	22	–
O=C(O)[C@H](Cc1ccc(-n2c(C3CCNCC3)nc3cccnc32)cc1)NC1=C(Br)C(=O)C12CCCCC2	13	–
O=C(O)[C@H](Cc1ccc(-n2c(C3CCC3)nc3cccnc32)cc1)NC1=C(Br)C(=O)C12CCCCC2	18	–
CC(C)c1nc2cccnc2n1-c1ccc(C[C@H](NC2=C(Br)C(=O)C23CCCCC3)C(=O)O)cc1	9	IC50 (Cytochrome P450 1A2): > 100000 nM; IC50 (Cytochrome P450 2C9): 18000 nM; microsomal CLint at 0.5 µM [1]: 14 µL/min/mg; IC50 (Cytochrome P450 3A4): 79000 nM; microsomal CLint at 0.5 µM [2]: 38 µL/min/mg; IC50 (Cytochrome P450 2D6): > 100000 nM; microsomal CLint at 0.5 µM [3]: 4 µL/min/mg
O=C(O)[C@H](Cc1ccc(-n2c(C3CCCCN3)nc3cccnc32)cc1)NC1=C(Br)C(=O)C12CCCCC2 (stereo partly specified)	3	–
O=C(O)[C@H](Cc1ccc(-n2c(-c3cccnc3)nc3cnccc32)cc1)NC1=C(Cl)C(=O)C12CCCCC2	504	–
O=C(O)[C@H](Cc1ccc(-n2c(C3CCCC3)nc3cccnc32)cc1)NC1=C(Br)C(=O)C12CCCCC2	14	–
O=C(O)[C@H](Cc1ccc(-n2c(C3CC3)nc3cccnc32)cc1)NC1=C(Br)C(=O)C12CCCCC2	95	–
CC(C)Cc1nc2cccnc2n1-c1ccc(C[C@H](NC2=C(Br)C(=O)C23CCCCC3)C(=O)O)cc1	11	–
O=C(O)[C@H](Cc1ccc(-n2c(C3CCCNC3)nc3cccnc32)cc1)NC1=C(Br)C(=O)C12CCCCC2 (stereo partly specified)	6	–
O=C(O)[C@H](Cc1ccc(-n2c(C3(C(F)(F)F)CC3)nc3cccnc32)cc1)NC1=C(Br)C(=O)C12CCCCC2	2	IC50 (Cytochrome P450 1A2): > 100000 nM; IC50 (Cytochrome P450 2C9): 8000 nM; microsomal CLint at 0.5 µM [1]: 15 µL/min/mg; IC50 (Cytochrome P450 3A4): 10000 nM; microsomal CLint at 0.5 µM [2]: 52 µL/min/mg; IC50 (Cytochrome P450 2D6): > 100000 nM; microsomal CLint at 0.5 µM [3]: 6 µL/min/mg
